Experiment [1] has as its system Candida albicans. Kind of experiment: Antimicrobial activity against Candida albicans was determined after 48 hours of incubation. It counts as functional. The gist of the method:
(§1)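 Disk diffusion on yeast plates: cellulose disks carrying test compound, with an EtOH control. Incubation 48 h. The inhibition zone radius is recorded in mm.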

The subject of experiment [2] is Botrytis cinerea. Kind of experiment: Percent growth of Botrytis cinerea after 7 days of incubation. The class given is functional. The arrangement: concentration or dose not given beside the values. The gist of the method:
(§2)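 Fungal plate assay: pyrone dissolved in absolute EtOH at 10mg/mL and pipetted 2 cm offset from the centre of the plate containing the organism. EtOH alone served as control. Growth is recorded as percentage of the organism after 72 h and after 7 days of incubation.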

In experiment [3] the test system is Globisporangium ultimum. Kind of experiment: Percent growth of Pythium ultimum after 72 hours of incubation. The class given is functional. The arrangement: concentration or dose not given beside the values. The gist of the method: as §2
Experiment [4] relates to Fusarium oxysporum. Put plainly: Percent growth of Fusarium oxysporum after 72 hours of incubation. The arrangement: concentration or dose not given beside the values. The class given is functional. The gist of the method:
as §2

Experiment [5] concerns Schizosaccharomyces pombe. Put plainly: Antimicrobial activity against Schizosaccharomyces pombe was determined after 48 hours of incubation. It counts as functional. The gist of the method: as §1
For experiment [6], the system named is Globisporangium mamillatum. Kind of experiment: Percent growth of Pythium mammillatum after 7 days of incubation. Details: concentration or dose not given beside the values. The class given is functional. The gist of the method:
as §2

In experiment [7] the test system is Staphylococcus aureus. Kind of experiment: Antimicrobial activity against Staphylococcus aureus was determined after 96 hours of incubation. It counts as functional. The procedure, abridged: (§3)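 Disk diffusion: cellulose disks loaded with test compound and placed on bacterial plates, with an EtOH control disk. Incubation 96 h. Read-out is the radius (mm) of the inhibition zone.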

Experiment [8] relates to Fusarium oxysporum. Kind of experiment: Percent growth of Fusarium oxysporum after 7 days of incubation. Details: concentration or dose not given beside the values. The class given is functional. The procedure, abridged:
as §2

Experiment [9] deals with Escherichia coli. Kind of experiment: Antimicrobial activity against Escherichia coli was determined after 96 hours of incubation. The class given is functional. The procedure, abridged:
as §3

Experiment [10] relates to Thanatephorus cucumeris. Kind of experiment: Percent growth of Rhizoctonia solani after 72 hours of incubation. The arrangement: concentration or dose not given beside the values. The class given is functional. The procedure, abridged: as §2
Experiment [11] deals with Thanatephorus cucumeris. Kind of experiment: Percent growth of Rhizoctonia solani after 7 days of incubation. The class given is functional. The arrangement: concentration or dose not given beside the values. The gist of the method:
as §2

The subject of experiment [12] is Botrytis cinerea. Kind of experiment: Percent growth of Botrytis cinerea after 72 hours of incubation. It counts as functional. The arrangement: concentration or dose not given beside the values. The gist of the method: as §2
Experiment [13] has as its system Aspergillus niger. Put plainly: Percent growth of Aspergillus niger after 7 days of incubation. The class given is functional. The arrangement: concentration or dose not given beside the values. The gist of the method:
as §2

The test system of experiment [14] is Bacillus subtilis. Put plainly: Antimicrobial activity against Bacillus subtilis was determined after 96 hours of incubation. The class given is functional. The procedure, abridged: as §3
The test system of experiment [15] is Globisporangium ultimum. Kind of experiment: Percent growth of Pythium ultimum after 7 days of incubation. Details: concentration or dose not given beside the values. The class given is functional. The procedure, abridged: as §2
Experiment [16] has as its system Saccharomyces cerevisiae. Put plainly: Antimicrobial activity against Saccharomyces cerevisiae was determined after 48 hours of incubation. The class given is functional. The gist of the method: as §1
Experiment [17] deals with Aspergillus niger. Put plainly: Percent growth of Aspergillus niger after 72 hours of incubation. It counts as functional. The arrangement: concentration or dose not given beside the values. The procedure, abridged: as §2
Experiment [18] has as its system Globisporangium mamillatum. Kind of experiment: Percent growth of Pythium mammillatum after 72 hours of incubation. The class given is functional. Details: concentration or dose not given beside the values. The procedure, abridged:
as §2

For experiment [19], the system named is Globisporangium mamillatum. Kind of experiment: Percent growth of Pythium mammillatum after 7 days of incubation; NT=Not tested. The class given is functional. The gist of the method:
as §2

Experiment [20] has as its system A2780. Put plainly: In vitro growth inhibitory activity against A2780 human ovarium carcinoma cell line was determined. The class given is functional, cell-based. The procedure, abridged: (§4)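 Cell growth inhibition measured in cultured tumour cells by MTT assay. IC50 derived from the growth inhibition.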
The subject of experiment [21] is K562. Put plainly: In vitro growth inhibitory activity against K562 human chronic myelogenous leukemia cell line was determined. It counts as functional, cell-based. The gist of the method:
as §4

The structures appear in SMILES notation. pIC50: −log10 of the molar value.

As to `CCCCC/C=C/c1cc(C)oc(=O)c1`, the Activity in [1] came out at 21 mm; in experiment [5], 34 mm; in experiment [7] it was 17 mm; in experiment [9], 18 mm; in [14], 18 mm; in experiment [16], 0 mm. The Growth in experiment [2] was found to be 100%; in experiment [3], 95%; in experiment [4], 2%; in [6], 93%; in experiment [8], 24%; in experiment [10] it was 38%. The Growth in experiment [11] worked out at 100%; in [12], 45%; in experiment [13], 94%; in experiment [15], 100%; in experiment [17] it was 89%; in experiment [18] it was 31%.

In the case of `CCC/C=C/c1c(OC)cc(=O)oc1C`, the Activity in experiment [1] was 11 mm; in experiment [5], 20 mm; in experiment [7] it was 0 mm; in experiment [9], 17 mm; in [14], 16 mm; in experiment [16], 10 mm. The Growth in [19] is recorded as 100%; in experiment [2], 100%; in [3], 100%; in [4], 8%; in experiment [8], 35%; in [10], 50%. Also, the Growth came out at 100% in experiment [11]; 39% in [12]; 90% in experiment [13]; 100% in experiment [15]; 82% in [17]; 43% in [18].

As a reminder, the pIC50 is the negative decadic logarithm of the IC50, by convention in mol/L. Consider `CCCCCC/C=C/c1c(OC)cc(C)oc1=O`, for which the Activity in [1] was 0 mm; in experiment [5] it was 0 mm; in [7], 0 mm; in experiment [9], 0 mm; in experiment [14], 18 mm; in experiment [16], 0 mm. In addition, the Growth was 100% in experiment [2]; 100% in [3]; 11% in experiment [4]; 100% in [6]; 60% in experiment [8]; 53% in experiment [10]. Besides, the Growth was determined as 100% in [11]; 60% in experiment [12]; 95% in experiment [13]; 100% in [15]; 89% in experiment [17]; 25% in experiment [18]. In addition, the pIC50 in experiment [20] and in experiment [21] was 4.52 throughout.

Regarding `CCCC/C=C/c1cc(C)oc(=O)c1`, the Activity in [1] was 24 mm; in experiment [5], 40 mm; in experiment [7], 0 mm; in [9], 18 mm; in experiment [14] it was 18 mm; in [16] it was 0 mm. Moreover, the Growth in experiment [2] was found to be 100%; in experiment [3] it was 96%; in experiment [4], 2%; in [6], 100%; in [8] it was 25%; in experiment [10], 36%. For the same molecule, the Growth in [11] is recorded as 100%; in experiment [12], 44%; in experiment [13], 95%; in experiment [15] it was 100%; in experiment [17], 92%; in experiment [18] it was 30%.

As to `CCCCCC/C=C/c1c(OC)cc(=O)oc1C`, the Activity was found to be 18 mm in experiment [1]; 22 mm in experiment [5]; 16 mm in experiment [7]; 14 mm in experiment [9]; 16 mm in experiment [14]; 0 mm in experiment [16]. Also, the Growth in experiment [19] came to 90%; in experiment [2], 94%; in [3], 100%; in experiment [4] it was 10%; in experiment [8], 46%; in experiment [10], 40%. Moreover, the Growth in experiment [11] is reported as 100%; in experiment [12], 29%; in [13] it was 93%; in experiment [15], 100%; in experiment [17] it was 90%; in experiment [18], 22%. For the same molecule, the pIC50 in experiment [20] is 4.57; in [21], 4.48.

Take `COc1cc(=O)oc(C)c1-c1ccc(C)cc1`: the Activity came out at 0 mm in [1]; 20 mm in experiment [5]; 0 mm in [7]; 6 mm in experiment [9]; 8 mm in experiment [14]; 0 mm in experiment [16]. For the same molecule, the Growth in experiment [19] is 100%; in experiment [2] it was 100%; in experiment [4], 10%; in experiment [8], 54%; in [10], 61%; in experiment [11] it was 100%. The Growth is listed as 49% in experiment [12], above 95% in experiment [13] and above 90% in [17].

The values are drawn from ChEMBL document CHEMBL1136151, “Suzuki cross-coupling approaches to the synthesis of bioactive 3-substituted and 5-substituted-4-methoxy-6-methyl-2-pyrones” (Bioorg Med Chem Lett, 2003).
